Bioassay records: PubChem BioAssay, several laboratories
Cl transport mod: KCC2 (human) Cl- transport modulation | B-score of Tl+ flux slope (higher = more flux/activation; lower = inhibition) at 10 µM | 190,000 tested, 2.2% active | Q9H2X9 | AID 1456 | KCC2 cells, thallium flux FluoZin-2 fluorescence;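 active means thallium flux slope and its plate-corrected score both differing from the plate sample mean at a set confidence after two filtering rounds, in either direction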;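 further: slope of fluorescence scaled to starting intensity during 10 to 20 s after thallium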
Target sequence (Q9H2X9 whole entry, looked up): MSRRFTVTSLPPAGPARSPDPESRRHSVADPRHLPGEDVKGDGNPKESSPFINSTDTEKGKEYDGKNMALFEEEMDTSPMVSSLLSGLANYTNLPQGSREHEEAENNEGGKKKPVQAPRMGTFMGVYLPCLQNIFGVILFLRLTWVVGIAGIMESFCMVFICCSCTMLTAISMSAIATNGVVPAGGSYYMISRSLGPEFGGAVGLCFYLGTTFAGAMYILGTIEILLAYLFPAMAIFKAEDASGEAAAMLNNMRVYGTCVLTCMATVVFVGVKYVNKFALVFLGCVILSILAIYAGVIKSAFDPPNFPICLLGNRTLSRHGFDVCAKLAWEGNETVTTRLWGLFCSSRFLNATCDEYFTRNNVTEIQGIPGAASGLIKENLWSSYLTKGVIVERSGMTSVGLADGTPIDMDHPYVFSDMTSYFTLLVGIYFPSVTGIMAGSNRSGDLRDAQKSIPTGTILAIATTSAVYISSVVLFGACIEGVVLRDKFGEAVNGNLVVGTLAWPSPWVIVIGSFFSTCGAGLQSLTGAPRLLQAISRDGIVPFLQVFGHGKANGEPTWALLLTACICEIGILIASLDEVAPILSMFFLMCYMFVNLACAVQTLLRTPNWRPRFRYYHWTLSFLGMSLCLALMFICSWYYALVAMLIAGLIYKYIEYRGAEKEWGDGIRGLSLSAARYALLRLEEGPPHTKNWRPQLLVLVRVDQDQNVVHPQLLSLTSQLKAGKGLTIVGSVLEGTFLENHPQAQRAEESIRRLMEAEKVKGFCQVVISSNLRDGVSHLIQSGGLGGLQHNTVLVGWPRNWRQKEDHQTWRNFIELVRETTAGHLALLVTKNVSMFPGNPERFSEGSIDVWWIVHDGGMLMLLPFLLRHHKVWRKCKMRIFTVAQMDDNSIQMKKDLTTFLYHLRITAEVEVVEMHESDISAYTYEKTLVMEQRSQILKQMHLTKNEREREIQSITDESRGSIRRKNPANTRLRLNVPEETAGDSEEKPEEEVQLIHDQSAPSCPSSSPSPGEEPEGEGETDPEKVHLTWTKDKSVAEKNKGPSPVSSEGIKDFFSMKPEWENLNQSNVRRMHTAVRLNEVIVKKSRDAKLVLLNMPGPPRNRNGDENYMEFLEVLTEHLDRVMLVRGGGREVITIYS
WT yeast gro inh: growth inhibition of WT yeast, mitochondrial fusion screen. mitochondrial fusion phenotypic screen, WT strain. inhibition, % at 10 µM. 190,000 tested, 2.1% active. AID 1362; in the data active means inhibition above about 58%; tested in S. cerevisiae
Diaph inh CS: inhibits diaphorase or chemically oxidizes, flagging diaphorase assay artifacts; diaphorase resazurin-to-resorufin fluorescence, NADH, 16 min; bacterial (C. kluyveri) enzyme, not human; inhibition, % at 20 µM; 190,000 tested, 0.69% active;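 active means primary screen inhibition at 20 µM above a set limit, cut at about 50% in these data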;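 further: plate controls were DMSO with full reaction for no effect and wells lacking NADH for full effect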
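material = Clostridium kluyveri diaphorase enzyme | amount = 0.14 U/mL diaphorase, enzyme working solution | schedule = incubation 16 min, room temperature | detection = fluorescence of resorufin formed from resazurin, Ex 544/Em 590 nm | benchmarks = positive control minus NADH, DMSO neutral control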
Lmaj promast: inhibitors of Leishmania major promastigote growth. AID 1063. 200,000 tested, 9% active. inhibition, % at 10 µM. Leishmania major promastigotes, resazurin fluorescence viability; in the data active means inhibition above about 50%;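 further: promastigotes grown with compound for 44 hours at 28 °C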
ROMK primary: modulates human ROMK potassium channel activity. AID 1918. 130,000 tested, 2% active. Tet-inducible ROMK, thallium flux fluorescence; actives lie on both sides. B-score at 10 µM. P48048;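 active means signal ratio slope over the read window, or its plate-corrected B-score, at least 3 SD from the plate mean, either direction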;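 further: B-score of the F/F0 ratio slope over 7 to 12 s after thallium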
Diaph act CS: counter-screen for diaphorase-based assays: diaphorase activators and chemical reducers. Diaphorase/resazurin coupled assay, resorufin fluorescence, 16 min; active compounds read high; 1 = vehicle wells, 0 = NADH-free wells. activation factor at 20 µM. 190,000 tested, 0.005% active. AID 1229;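 active means diaphorase activity raised at least twofold by the compound at 20 µM; inactive means activation factor below 2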
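Material: purified diaphorase enzyme from Clostridium kluyveri / Medium: HEPES pH 7.4 buffer with MgCl2 and Tween 20 / Schedule: enzyme reaction of 16 min at room temperature / Measured by: resorufin fluorescence, excitation 544 nm, emission 590 nm / Evaluation: rise in resorufin formation, marking diaphorase activation or chemical reduction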
The depositor's hits bear a star; i = inactive; nt = not tested or not shown. Only some compounds are listed: those with a hit (about 12% of all), similar ones and a draw of the others.

SMILES | Cl transport mod | WT yeast gro inh | Diaph inh CS | Lmaj promast | ROMK primary | Diaph act CS
C[C@@H]1O[C@@H](Oc2c(-c3cc(O)c(O)c(O)c3)oc3cc(O)cc(O)c3c2=O)[C@H](O)[C@H](O)[C@H]1O | -0.13 | -2 | 71* | -10 | 1.6 | 0.3
CCN1CC2=C(OC(N)=C(C#N)C2c2cccs2)/C(=C\c2cccs2)C1 (stereo not drawn) | -0.78 | 20 | 11 | 23 | -0.26 | 0.9
Cc1ccccc1NC1=C(Cl)C(=O)N(C2CCCCC2)C1=O | -0.24 | 69* | 14 | 37 | nt | 0.9
CC(=O)Nc1cn(-c2ccccc2)nc1-c1ccccc1 | 0.47 | -8 | 10 | 10 | 0.91 | 0.9
Cc1csc2c(N(C)CCO)ncnc12 | -0.5 | nt | nt | nt | nt | nt
COc1ccc(-c2cc(C(=O)NCCCn3ccnc3)no2)cc1OC | nt | -8 | 6 | 61* | -1.1 | 0.9
CC(/C=C/c1ccccc1)=N\NC(=O)c1ccc2c(c1)OCCO2 | -2.3 | 11 | 3 | -2 | -0.23 | 1
CCOC(=O)C1=C(N)OC2=C(C(=O)CCC2)C1c1ccco1 (stereo not drawn) | nt | 14 | 23 | 6 | 0.21 | 0.8
O=C(Nc1cccc(-c2cn3cccnc3n2)c1)c1ccco1 | -0.96 | -11 | 1 | 100* | nt | 1
CCOC(=O)C1=C(C)N=c2s/c(=C\c3ccc(OC(C)=O)cc3)c(=O)n2C1/C=C/c1ccccc1 (stereo not drawn) | -0.064 | -6 | -1 | 100* | 0.8 | 1
C=CCOc1c(Cl)cc(CNc2ccc(C)c(Cl)c2)cc1OC | 0.81 | 27 | 17 | 9 | 2.3 | 0.8
CCCC(=O)NC(=S)Nc1cccc(C(C)=O)c1 | 0.25 | 19 | 13 | -8 | -0.023 | 0.9
C(=N\N1CCN(Cc2ccccc2)CC1)/c1ccc(-c2ccccc2)cc1 | 0.87 | 14 | -5 | 13 | nt | 1
COc1ccc(-c2coc3c(CN4CCOCC4)c(O)ccc3c2=O)cc1 | -0.041 | nt | nt | nt | nt | nt
COc1ccc(NC(=S)N2CCC(c3nc4ccccc4o3)CC2)c(OC)c1 | -0.54 | 18 | 13 | -8 | nt | 0.9
O=C(CN(c1cccc(C(F)(F)F)c1)S(=O)(=O)c1ccc(Cl)c([N+](=O)[O-])c1)NCc1ccccc1 | 0.55 | -7 | 15 | 63* | nt | 0.8
Cc1ccc(CNC(=O)CSc2ccc(-c3ccco3)nn2)cc1 | -1.3 | 3 | 32 | 63* | nt | 0.7
O=C(CSc1nc2ccccc2c(=O)n1-c1ccc(F)cc1)Nc1ccc(Cl)c(S(=O)(=O)N2CCOCC2)c1 | 0.049 | -8 | 18 | 95* | -1.7 | 0.8
Cc1cc(OCC(=O)Nc2ccc(F)c(F)c2)nc(C(C)C)n1 | 0.079 | 7 | 7 | -6 | 0.32 | 0.9
CCn1ccnc1CN(C)Cc1cn(-c2ccc(C)cc2)nc1-c1cccc(C)c1 | -0.19 | 68* | 10 | 78* | nt | 0.9
COc1ccc(NS(=O)(=O)c2cccc(Cl)c2)cc1S(=O)(=O)N1CCCCC1 | 0.75 | 21 | 3 | 59* | nt | 1
Cc1cc(C)c(NC(=O)C2CSCCS2)c(C)c1 (stereo not drawn) | -0.6 | -21 | 17 | 7 | nt | 0.8
COc1ccccc1N1CCN(C(CNS(=O)(=O)c2cccs2)c2cccnc2)CC1 (stereo not drawn) | 0.42 | -7 | 6 | 83* | nt | 0.9
Cc1[nH]c2ccccc2c1/C=N/Nc1nc(Nc2ccccc2)nc(N2CCOCC2)n1 | 0.11 | 16 | 9 | 100* | nt | 0.9
CCN(CCCNC(=O)c1ccc(N2CCCC2=O)cc1)c1cccc(C)c1 | nt | 3 | 7 | 79* | nt | 0.9
SMILES | Cl transport mod | WT yeast gro inh | Diaph inh CS | Lmaj promast | ROMK primary | Diaph act CS
COc1ccc(NC(=S)NCCc2ccccc2)c(OC)c1 | -0.47 | 48 | 19 | 7 | 0.66 | 0.8
COc1ccc(-n2cc(CNCCc3nc(C)cc(C)n3)c(-c3ccccc3Cl)n2)cc1 | nt | -11 | nt | 8 | 0.64 | nt
O=C(NCc1cc(C(F)(F)F)cc(C(F)(F)F)c1)C1CC(c2cccc([N+](=O)[O-])c2)=NO1 (stereo not drawn) | 0.3 | -9 | -4 | 3 | nt | 1
O=C(CCl)Nc1cn(-c2ccccc2)nc1-c1ccccc1 | 0.92 | 29 | 23 | 99* | -1.2 | 0.8
O=C(CC1NC(=O)NC1=O)Nc1ccccc1 (stereo not drawn) | -0.13 | 26 | 11 | -3 | 0.0072 | 0.9
Cc1cccc(C)c1Nc1c(-c2ccsc2)nc2ncccn12 | -0.12 | 13 | 28 | 80* | 0.33 | 0.7
CCOc1cc(CNCCc2ccc(S(N)(=O)=O)cc2)ccc1OCc1ccccc1 | -0.17 | -11 | -6 | 100* | -1.1 | 1.1
CCOC(=O)C1CCCN(Cc2nc(Cc3ccccc3Cl)no2)C1 (stereo not drawn) | -0.99 | 13 | 22 | -1 | -0.43 | 0.8
O=C(CSc1nnc2n1CCCN2C(=S)Nc1ccc(Cl)cc1)c1ccccc1 | 0.94 | 65* | 2 | 2 | nt | 1
COc1ccc2c(c1)CCC(C)N2S(=O)(=O)c1ccc(C2CNC(=O)C2)cc1 (stereo not drawn) | -0.55 | 3 | 10 | 95* | -0.52 | 0.9
Cc1ccc2nc(C(F)(F)F)c(C#N)c(N)c2c1 | -0.19 | -3 | 10 | 68* | -0.43 | 0.9
CCCCc1ccc(NC(=S)N2CCCC(C)C2)cc1 (stereo not drawn) | -0.3 | 75* | 20 | 30 | -0.42 | 0.8
CC1CC(C)CN(S(=O)(=O)c2cccc(C(=O)OCCN3CCCC3=O)c2)C1 (stereo not drawn) | -0.3 | -4 | 12 | -2 | -1.1 | 0.9
O=C(/C=C/c1ccccc1Cl)NC(=S)Nc1ccccc1C(=O)NC1CCCCC1 | -0.79 | 15 | -10 | 98* | -0.049 | 1.1
O=c1[nH]c(-c2ccccc2)cs1 | -0.3 | 2 | 8 | -2 | 0.23 | 0.9
CCOC(=O)CNCCC(=O)c1ccc(Br)cc1 | -1.4 | -7 | 5 | 63* | 0.29 | 1
Cc1cc(C)nc(SCc2nnc(SCC(=O)Nc3nc(-c4ccccc4)cs3)n2C)n1 | -1.8 | -7 | 17 | 20 | -1.9 | 0.8
O=C(NCC1CCN(S(=O)(=O)c2ccccc2)CC1)Nc1ccc(F)cc1F | -0.41 | nt | nt | nt | nt | nt
O=C(c1nc2ccc(Cl)cn2c1CNCC[C@@H]1C[C@@H]2C=C[C@H]1C2)N1CCCCCCC1 | 0.26 | 34 | 18 | 70* | nt | 0.8
O=C(/C=C/c1ccccc1O)c1ccc(Cl)cc1 | 0.59 | 48 | 36 | 100* | nt | 0.6
O=S(=O)(c1ccccc1)c1cnn(-c2ccccc2)c1-c1ccc(F)cc1 | -0.88 | 7 | 20 | 50* | nt | 0.8
CNC(=S)N/N=C/c1cn(CCOc2ccc(OC)cc2)c2ccccc12 | 0.29 | -6 | 18 | 17 | nt | 0.8
COC(=O)c1cc(OC)c(OC)cc1NCC(=O)Nc1cccc(C(F)(F)F)c1 | 0.15 | 24 | 22 | 74* | -0.6 | 0.8
